Reference: ChEMBL document CHEMBL1126280, “Development of a novel series of styrylquinoline compounds as high-affinity leukotriene D4 receptor antagonists: synthetic and structure-activity studies leading to the discovery of (+-)-3-[[[3-[2-(7-chloro-2-quinolinyl)-(E)-ethenyl]phenyl][[3- (dimethylamino)-3-oxopropyl]thio]methyl]thio]propionic …” (J Med Chem, 1992)

Legend:
Rattus norvegicus [1] = assay: Compound was evaluated in vivo for inhibition of dyspnea induced by a 5 min aerosol of ovalbumin in 6 hyperreactive rats at dose of 0.5 mg/Kg; type: functional
Procedure, shortened: (§1)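 Oral single-dose test in hyperreactive rats, six animals, with dyspnea provoked by a 5 min ovalbumin aerosol. The value is the percent inhibition of dyspnea at the one stated dose.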

Cavia porcellus = assay: Compound was evaluated in vivo for its effective dose against bronchoconstriction induced by LTD4 (0.2 ug/kg, iv) in anesthetized guinea pigs followed by id administration; type: functional
Procedure, shortened: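 Anesthetized guinea pigs were dosed once intraduodenally and challenged with LTD4 (0.2 μg/kg iv) 10, 30 and 50 min later. The effective dose is the minimum id dose giving over 50% inhibition of bronchoconstriction within 50 min. The number of experiments is reported with each value.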

Rattus norvegicus [2] = assay: Compound was evaluated in vivo for inhibition of dyspnea induced by a 5 min aerosol of ovalbumin in 6 hyperreactive rats for each of three doses; type: functional
Procedure, shortened: (§2)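 Oral dosing in hyperreactive rats. Dyspnea was provoked by a 5 min ovalbumin aerosol. Six rats were used at each of three doses. The ED50 was derived from the percent inhibition of dyspnea across those doses.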

[3] = biological target: T1, Cysteinyl leukotriene receptor 1 (Cavia porcellus, UniProt Q2NNR5); assay: (§3) In vitro inhibition of [3H]LTD4 binding to guinea pig lung membranes; type: functional, tissue-based, Membrane
T1 sequence (Q2NNR5 whole entry): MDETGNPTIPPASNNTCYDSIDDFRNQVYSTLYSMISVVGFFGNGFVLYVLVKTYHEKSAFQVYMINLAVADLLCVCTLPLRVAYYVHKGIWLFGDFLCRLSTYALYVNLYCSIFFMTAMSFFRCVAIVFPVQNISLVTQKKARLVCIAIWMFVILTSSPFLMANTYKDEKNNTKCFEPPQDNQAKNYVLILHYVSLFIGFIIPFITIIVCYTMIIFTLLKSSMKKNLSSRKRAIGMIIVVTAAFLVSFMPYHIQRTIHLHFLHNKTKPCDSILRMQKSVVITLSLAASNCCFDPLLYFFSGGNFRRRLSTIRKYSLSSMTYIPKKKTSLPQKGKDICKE

Rattus norvegicus [4] = assay: Compound was evaluated in vivo for inhibition of dyspnea induced by a 5 min aerosol of ovalbumin in 6 hyperreactive rats at dose of 1.5 mg/Kg; type: functional; procedure, shortened: as §1
[5] = biological target: T1, Cysteinyl leukotriene receptor 1; assay: as §3; type: tissue-based, Membrane
Rattus norvegicus [6] = assay: Compound was evaluated in vivo for inhibition of dyspnea induced by a 5 min aerosol of ovalbumin in six hyperactive rats for each of three doses; type: functional; procedure, shortened: as §2
[7] = biological target: T2, Cysteinyl leukotriene receptor 1 (Cavia porcellus) (UniProt Q2NNR5); assay: In vitro inhibition of [3H]LTD4 binding to guinea pig lung membranes at 1 uM; type: functional, tissue-based; conditions: Membrane
T2 sequence (whole entry): T1 sequence (Q2NNR5 whole entry)

| IC50 [5] | SMILES | Effective dose (Cavia porcellus) | also measured |
| --- | --- | --- | --- |
|  | O=C([O-])CCCOc1cccc(/C=C/c2ccc3ccc(Cl)cc3n2)c1.[Na+] | 2.5 mg/kg | inhibition in vivo at 0.5 mg/kg (Rattus norvegicus [1]): 41% |
|  | O=C([O-])CCCOc1cccc(/C=C/c2ccc3cc(Cl)c(Cl)cc3n2)c1.[Na+] | 1 mg/kg | ED50 (Rattus norvegicus [2]): 0.5 mg/kg |
|  | COC(=O)COc1cccc(/C=C/c2ccc3cc(C)ccc3n2)c1 | >10 mg/kg | IC50 [3]: 930 nM |
|  | O=C([O-])CCCOc1cccc(/C=C/c2ccc3cc(Cl)ccc3n2)c1.[Na+] | 5 mg/kg | inhibition in vivo at 1.5 mg/kg (Rattus norvegicus [4]): 40% |
| 89 nM | CN(C)C(=O)CCSC(SCCC(=O)O)c1cccc(SCc2ccc3ccc(Cl)cc3n2)c1 (stereo unspecified) |  |  |
| 250 nM | O=C(O)CCSC(SCCC(=O)O)c1cccc(CCCc2ccc3ccc(Cl)cc3n2)c1 |  |  |
| 2.2 nM | O=C(O)CCSC(SCCC(=O)N1CCOCC1)c1cccc(/C=C/c2ccc3ccc(Cl)cc3n2)c1 (stereo unspecified) |  | Inhibition (Rattus norvegicus [6]): 43%; Effective dose (Rattus norvegicus [2]): 0.15 mg/kg |
| 6000 nM | C(=C\c1ccc2ccccc2n1)/c1cccnc1 |  |  |
|  | O=C(O)CCSC(SCCC(=O)O)c1cccc(/C=C/c2ccc3ccc(Cl)cc3n2)c1 | 0.5 mg/kg | ED50 (Rattus norvegicus [2]): 0.1 mg/kg |
| 0.8 nM | CN(C)C(=O)CCSC(SCCC(=O)O)c1cccc(/C=C/c2ccc3ccc(Cl)cc3n2)c1 (stereo unspecified) [MK-571] | 0.1 mg/kg | ED50 (Rattus norvegicus [2]): 0.07 mg/kg |
| 32 nM | O=C(O)CCSC(SCCC(=O)O)c1cccc(C2CC2c2ccc3ccc(Cl)cc3n2)c1 (stereo unspecified) |  |  |
| 440 nM | O=C(O)CCSC(SCCC(=O)O)c1cccc(NC(=O)c2ccc3ccccc3n2)c1 |  |  |
|  | CCCC/C=C/c1ccc2nc(/C=C/c3cccc(OCC(=O)OC)c3)ccc2c1 |  | inhibition [7]: 12% |
| 57 nM | O=C(O)CCSC(SCCC(=O)O)c1cccc(CCc2ccc3ccc(Cl)cc3n2)c1 |  |  |
| 6000 nM | C(=C\c1ccc2ccccc2n1)/c1ccccc1 |  |  |
|  | CCOC(=O)CCCOc1cccc(/C=C/c2ccc3ccccc3n2)c1 | 5 mg/kg | ED50 (Rattus norvegicus [2]): 1.5 mg/kg |
| 13.6 nM | O=C(O)CCSC(SCCC(=O)O)c1cccc(OCc2ccc3ccc(Cl)cc3n2)c1 |  |  |
| 0.3 nM | NC(=O)CCSC(SCCC(=O)O)c1cccc(/C=C/c2ccc3ccc(Cl)cc3n2)c1 (stereo unspecified) | 0.5 mg/kg |  |
|  | CC(Oc1cccc(Sc2ccc3ccc(Cl)cc3n2)c1)C(=O)O (stereo unspecified) |  | inhibition [7]: 24% |
|  | O=C(O)CCCOc1cccc(/C=C/c2ccc3ccccc3c2)c1 |  | inhibition [7]: 11% |
| 3300 nM | C(=C\c1ccc2ccccc2n1)/c1ccncc1 |  |  |
| 60 nM | CN(C)CCSC(SCCC(=O)O)c1cccc(/C=C/c2ccc3ccc(Cl)cc3n2)c1 (stereo unspecified) |  |  |
|  | O=C([O-])CCCOc1cccc(/C=C/c2ccc3c(Cl)cccc3n2)c1.[Na+] | >5 mg/kg |  |
|  | COC(=O)COc1cccc(/C=C/c2ccc3ccccc3n2)c1 | 10 mg/kg | ED50 (Rattus norvegicus [2]): 2 mg/kg |
